# Test results as given in PubChem BioAssay.
# Active and inactive are the calls of the source.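 How the source made its calls, unless noted: active means viability loss from added drug above about 55%, and viability with drug at most 40%, in both replicates (limit read from the data, passing the limit was not always enough); inconclusive means both conditions met in only one replicate; inactive means neither replicate meets both conditions.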
# What was measured:
# [1] = Her2 expression decrease, cell viability multiplex – SKBR3 breast tumor cells, AlphaScreen, ATP viability, primary screen (AID 461;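 active means Her2 level under about 52% in both replicate screens, with viability over 70% of control, limit read from the data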;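 on Her2 level: lower value means less Her2 protein in the cells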;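 on viability: percent of carrier control wells set as 100% viability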); conditions: SKBR3 Her2 protein level, 18-24 h, measured here: SKBR3 viability, ATP luminescence, at 10 µM
# [2] = target: Receptor tyrosine-protein kinase erbB-2 (Homo sapiens) (UniProt P04626); assay: as above; conditions: 18-24 h, at 10 µM, stronger effect = lower value
# [3] = reduced viability of SK-BR-3 breast cancer cells – cell-based, 24 h, human, pilot screen (AID 572;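 active means viability at or below 10% of carrier control in both of two separate runs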;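 further: compound exposure lasted between 18 and 24 h rather than exactly 24 h; 100% = carrier-treated control wells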); conditions: SK-BR-3 viability, CellTiter-Glo luminescence, at 10 µM, stronger effect = lower value
# [4] = HUVEC growth inhibition – cell-based, human, primary screen (AID 575;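 active means viability at or below 30% in both replicate assays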;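 further: 100% = median of untreated cell wells with 0.1% DMSO on each plate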); conditions: HUVEC proliferation, CellTiter-Glo luminescence, 72 h; at 10 µM; stronger effect = lower value
# Method in brief: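 Timing: 72 h treatment at 37 °C; material: HUVEC primary cells; technique: CellTiter-Glo luminescence measuring cellular ATP; controls: vehicle and MePR control wells; measure: percent of median DMSO-control luminescence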
# [5] = H69AR cell proliferation blockers – human, duplicate replicates, primary screen (AID 580;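 active means viability at or under a set limit in both replicates, limit being median viability minus 3 SD, cut at about 48% in these data, passing the limit was not always enough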;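 further: 100% = mean luminescence of untreated wells and 0% = no signal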); conditions: H69AR lung tumor cells viability, ATP luminescence, 72 h; at 10 µM; stronger effect = lower value
# [6] = MRP1 drug-resistance reversers in H69AR cells – cell-based, doxorubicin co-treatment, pilot screen (AID 601); conditions: CellTiter-Glo, 72 h, at 10 µM; for differential viability (reversal): stronger effect = higher value
# [7] = yeast transport mutant growth inhibition pilot in 384-well plates, post-Golgi transport modulator project (AID 636; in the data active means inhibition above about 31%); conditions: absorbance 615 nm, about 18 h, stronger effect = higher value
# [8] = growth suppression of yeast trafficking mutant, preliminary HTS, modulators of trafficking downstream of Golgi apparatus project, 1536-format plate, OD 615 nm (AID 637; in the data active means inhibition above about 30%); conditions: yeast transport mutant growth, absorbance 615 nm, 18 h; stronger effect = higher value
# [9] = H69AR cells + 2 uM doxorubicin, measured here: viability with 2 uM doxorubicin, stronger effect = lower value
# [10] = H69AR cells, compound alone cytotoxicity
# Receptor tyrosine-protein kinase erbB-2 (Homo sapiens), sequence (P04626 whole entry, looked up): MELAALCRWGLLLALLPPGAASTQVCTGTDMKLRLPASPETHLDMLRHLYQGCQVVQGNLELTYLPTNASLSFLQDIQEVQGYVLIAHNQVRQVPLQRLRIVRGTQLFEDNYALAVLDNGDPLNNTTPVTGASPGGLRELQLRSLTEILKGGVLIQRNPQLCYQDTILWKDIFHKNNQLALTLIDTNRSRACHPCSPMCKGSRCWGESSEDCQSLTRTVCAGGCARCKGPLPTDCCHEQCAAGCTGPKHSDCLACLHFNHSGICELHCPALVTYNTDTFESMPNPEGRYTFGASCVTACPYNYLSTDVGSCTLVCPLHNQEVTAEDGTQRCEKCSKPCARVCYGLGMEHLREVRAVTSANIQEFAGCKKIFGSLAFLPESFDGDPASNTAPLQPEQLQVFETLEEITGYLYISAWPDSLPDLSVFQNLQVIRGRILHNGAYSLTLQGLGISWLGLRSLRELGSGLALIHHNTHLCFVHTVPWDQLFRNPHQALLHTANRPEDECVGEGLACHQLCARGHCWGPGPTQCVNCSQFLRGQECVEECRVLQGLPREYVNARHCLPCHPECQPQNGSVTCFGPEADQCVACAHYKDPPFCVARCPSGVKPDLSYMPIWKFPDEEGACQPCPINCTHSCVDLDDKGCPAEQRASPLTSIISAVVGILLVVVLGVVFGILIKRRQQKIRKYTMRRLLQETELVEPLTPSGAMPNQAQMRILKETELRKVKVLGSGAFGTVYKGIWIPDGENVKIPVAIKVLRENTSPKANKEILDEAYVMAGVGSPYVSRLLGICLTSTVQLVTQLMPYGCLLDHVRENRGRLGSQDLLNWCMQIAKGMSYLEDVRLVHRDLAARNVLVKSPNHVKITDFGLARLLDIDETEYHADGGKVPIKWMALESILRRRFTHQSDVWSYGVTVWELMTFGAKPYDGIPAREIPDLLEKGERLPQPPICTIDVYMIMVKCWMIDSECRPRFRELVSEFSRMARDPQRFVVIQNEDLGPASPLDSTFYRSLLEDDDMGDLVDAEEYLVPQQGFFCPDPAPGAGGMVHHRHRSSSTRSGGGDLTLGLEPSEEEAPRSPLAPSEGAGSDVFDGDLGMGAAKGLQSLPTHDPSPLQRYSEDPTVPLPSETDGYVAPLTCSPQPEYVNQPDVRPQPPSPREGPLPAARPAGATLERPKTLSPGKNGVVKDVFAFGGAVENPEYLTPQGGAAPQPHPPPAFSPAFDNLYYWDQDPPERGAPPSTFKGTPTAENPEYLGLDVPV
Compound,viability [1],Her2 level [2],viability [3],viability [4],viability [5],differential viability (reversal) ([6]; H69AR cells + 2 uM doxorubicin),"viability [6, 9]","viability [6, 10]",inhibition [7],inhibition [8]
N#Cc1c(/N=C/c2ccco2)sc2c1CCC2,99%,139% (inactive),99% (inactive),85.2% (inactive),85.7% (inactive),-1.43% (inactive),87.1%,85.7%,-2.76% (inactive),11.2% (inactive)
Cc1ccc(CCC(=O)Nc2ccc(S(N)(=O)=O)cc2)o1,87.5%,116% (inactive),87.5% (inactive),98.4% (inactive),109% (inactive),7.87% (inactive),101%,109%,1.33% (inactive),6.23% (inactive)
Cc1cccc(CCNC(=O)C2CCCN(S(=O)(=O)c3cnc[nH]3)C2)c1 (stereo not given),99.5%,106% (inactive),99.5% (inactive),103% (inactive),89.4% (inactive),3.16% (inactive),86.2%,89.4%,-4.93% (inactive),-1.97% (inactive)
COc1ccc2c(c1)Sc1ccccc1N2CCN(C)C,88.5%,86.5% (inactive),88.5% (inactive),59.1% (inactive),68.8% (inactive),-3.43% (inactive),72.3%,68.8%,-5.39% (inactive),-6.29% (inactive)
Cc1ccc(-c2nnn(CC(=O)N(CC(=O)NC3CCCCC3)c3cnc4ccccc4c3)n2)o1,98%,92% (inactive),98% (inactive),93.3% (inactive),96.5% (inactive),15.9% (inactive),80.6%,96.5%,-7.6% (inactive),-1.61% (inactive)
CCCC1(C(=O)OCC)NC(c2ccc(N(C)C)cc2)C2C(=O)N(c3ccccc3)C(=O)C21 (stereo not given),109%,99% (inactive),109% (inactive),99.2% (inactive),97.2% (inactive),3.73% (inactive),93.5%,97.2%,-7.11% (inactive),-6.03% (inactive)
CSc1nc(C)c(C(=O)Nc2ccccc2)c(C)c1C#N,100%,76% (inactive),100% (inactive),91.7% (inactive),94.2% (inactive),6.57% (inactive),87.6%,94.2%,-5.87% (inactive),-3.39% (inactive)
COc1ccc2c(c1)cc(C(=O)O)n2C,92.5%,73% (inactive),92.5% (inactive),102% (inactive),98.7% (inactive),8.84% (inactive),89.9%,98.7%,-5.39% (inactive),-5.67% (inactive)
CCOC(=O)C1CCN(c2c(Nc3ccc4c(c3)OCCO4)c(=O)c2=O)CC1,82.5%,100% (inactive),82.5% (inactive),88% (inactive),88.4% (inactive),-0.805% (inactive),89.2%,88.4%,1.03% (inactive),3.17% (inactive)
Cc1ccc(NC(=O)CNc2cccc(C)c2C)c(C)c1,106%,86.5% (inactive),106% (inactive),98.3% (inactive),79.2% (inactive),10.1% (inactive),69%,79.2%,-0.53% (inactive),-1.45% (inactive)
CC(C)(C)Nc1nc(NC(C)(C)C)nc(-n2ccnc2)n1,122%,80% (inactive),122% (inactive),69% (inactive),88.6% (inactive),1.06% (inactive),87.6%,88.6%,-0.26% (inactive),10.8% (inactive)
C=CCn1cc(C(=O)NCCOC)c(=O)c2cc(S(=O)(=O)N(CC)CC)ccc21,98.5%,93.5% (inactive),98.5% (inactive),86.6% (inactive),83.1% (inactive),-9.34% (inactive),92.4%,83.1%,-5.13% (inactive),-2.73% (inactive)
CCOC(=O)c1ccc(NC(=O)CSc2ncccn2)cc1,104%,112% (inactive),104% (inactive),85.9% (inactive),96.9% (inactive),2.45% (inactive),94.5%,96.9%,-0.53% (inactive),4.26% (inactive)
O=C(Nn1c(C2CC2)nc2ccccc2c1=O)c1ccco1,109%,108% (inactive),109% (inactive),93.9% (inactive),95.4% (inactive),-0.5% (inactive),95.9%,95.4%,-3.77% (inactive),-6.39% (inactive)
c1ccc2ncc(-n3cnnn3)cc2c1,99.5%,105% (inactive),99.5% (inactive),83.2% (inactive),94% (inactive),6.05% (inactive),87.9%,94%,-3.24% (inactive),5.74% (inactive)
CCOC(=O)c1cccnc1SCC(=O)NC(C)CC (stereo not given),92%,93% (inactive),92% (inactive),96.7% (inactive),102% (inactive),9.73% (inactive),92.3%,102%,2.08% (inactive),-3.61% (inactive)

Compound,viability [1],Her2 level [2],viability [3],viability [4],viability [5],differential viability (reversal) ([6]; H69AR cells + 2 uM doxorubicin),"viability [6, 9]","viability [6, 10]",inhibition [7],inhibition [8]
CCOc1ccc(C(=O)N2CCN(C(=O)c3ccco3)CC2)cc1OCC,110%,85% (inactive),110% (inactive),85.8% (inactive),94.3% (inactive),0.255% (inactive),94%,94.3%,-3.47% (inactive),-0.79% (inactive)
COc1ccc(-n2nnnc2-c2cccc(OC)c2)cc1,102%,87.5% (inactive),102% (inactive),45.3% (inactive),34.5% (active),-26.5% (inactive),61.1%,34.5%,-5.95% (inactive),-1% (inactive)
CCOCCCNS(=O)(=O)c1ccc2c(c1)oc(=O)n2CC(=O)OCC,107%,98.5% (inactive),107% (inactive),104% (inactive),94.3% (inactive),-8.29% (inactive),103%,94.3%,-4.74% (inactive),-1.27% (inactive)
CC(NC(=O)COc1ccc(Br)cc1)C(=O)O (stereo not given),108%,114% (inactive),108% (inactive),104% (inactive),91.8% (inactive),4.2% (inactive),87.6%,91.8%,-3.64% (inactive),-2.33% (inactive)
CC(=O)Nc1ccc(Cl)cc1C(=O)O,96.5%,97.5% (inactive),96.5% (inactive),85.8% (inactive),106% (inactive),10.4% (inactive),95.3%,106%,-5.87% (inactive),-1.29% (inactive)
CC(=O)N1C(=O)C2(C(C#N)=C(N)Oc3cc(C)oc(=O)c32)c2ccccc21 (stereo not given),95.5%,112% (inactive),95.5% (inactive),95.9% (inactive),88.1% (inactive),7.52% (inactive),80.6%,88.1%,1.84% (inactive),-2.91% (inactive)
COc1ccc(CN(C(=O)c2oc3ccccc3c2C)C2CCS(=O)(=O)C2)cc1 (stereo not given),86%,112% (inactive),86% (inactive),83.6% (inactive),90.5% (inactive),8.78% (inactive),81.7%,90.5%,-4.13% (inactive),-11.1% (inactive)
COC(=O)CN(c1nc(C)c(Cl)c(OC)n1)S(=O)(=O)c1ccc(C)cc1,117%,104% (inactive),117% (inactive),86.9% (inactive),84.9% (inactive),2.96% (inactive),81.9%,84.9%,-3.64% (inactive),-2.86% (inactive)
Cn1c(SCCN2CCCCC2)nnc1-c1ccccc1Br,94.5%,95.5% (inactive),94.5% (inactive),105% (inactive),105% (inactive),9.74% (inactive),95.3%,105%,-4.4% (inactive),5.48% (inactive)
CCOc1ccc2[nH]c(=O)c(CN(CCOC)C(=O)N3CCOCC3)cc2c1,97%,90% (inactive),97% (inactive),102% (inactive),92.1% (inactive),-8.59% (inactive),101%,92.1%,-3.33% (inactive),4.59% (inactive)
C1CCC2=NCCCN2CC1,122%,87.5% (inactive),122% (inactive),100% (inactive),107% (inactive),8.22% (inactive),98.4%,107%,-7.33% (inactive),-1.9% (inactive)
Cc1nc2ccc(NC(=O)N3CCC(c4ccccc4)C3)cc2nc1C (stereo not given),101%,93.5% (inactive),101% (inactive),57.7% (inactive),74.8% (inactive),9.41% (inactive),65.4%,74.8%,-4.21% (inactive),-1.43% (inactive)
CN(C)c1ccc(-c2nn3c(-c4ccc(Cl)cc4Cl)nnc3s2)cc1,100%,71% (inactive),100% (inactive),46.7% (inactive),15.1% (active),-42.6% (inactive),57.7%,15.1%,-6.08% (inactive),5.08% (inactive)
COC(=O)C(O)(CC(=O)c1ccc(OC)cc1)C(F)(F)F (stereo not given),100%,98% (inactive),100% (inactive),91.5% (inactive),95.9% (inactive),0.63% (inactive),95.3%,95.9%,-1.33% (inactive),-5% (inactive)
CCn1c(SCC(=O)c2ccc(F)cc2)nnc1-c1ccoc1C,104%,97.5% (inactive),104% (inactive),104% (inactive),106% (inactive),19.3% (inactive),86.9%,106%,-6.1% (inactive),-0.95% (inactive)
Cc1ccc(C)c(N2CCN(C(=O)c3ccc(CS(=O)(=O)c4ccccc4C)o3)CC2)c1,82%,66.5% (inactive),82% (inactive),50.8% (inactive),11.8% (active),-39.1% (inactive),50.9%,11.8%,-3.16% (inactive),1.27% (inactive)
